Compound activity (PubChem BioAssay)
Most compounds without a hit are left out; they make up all but 3% or so of the library.
PfG6PD inh: PfG6PD (Plasmodium falciparum) enzyme inhibition | PfGluPho enzyme, NADPH resazurin-diaphorase fluorescence | inhibition, % at 20 µM | 350,000 tested, 0.78% active | AID 504690;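 active = inhibition reaching at least a set limit at 20 µM in the primary screen, cut at about 59% in these data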;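 note: 0% = DMSO wells with substrate and 100% = DMSO wells lacking glucose-6-phosphate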
MC4R antag cAMP: antagonists of human melanocortin 4 receptor (MC4R); P32245; MC4R-expressing cells, MTII-stimulated cAMP, LANCE TR-FRET; inhibition, % at 6.5 µM; 360,000 tested, 0.48% active; AID 540295;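 active = inhibition above its plate's cutoff, the mean of tested wells on that plate plus 3 SD, cut at about 29% in these data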;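 note: 0% = Melanotan II alone and 100% = Melanotan II plus saturating MCL0020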
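Material: human MC4R-expressing U2OS cells. Probe or stimulus: Melanotan II challenge. Dosing: 6.5 µM single dose. Times: 30-min compound, 1-h challenge, 1-h detection, room temperature. Technique: TR-FRET with Eu-cAMP and labeled anti-cAMP, 671 nm. Replication: singlicate.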
B2AR ag: activates human beta-2 adrenergic receptor causing internalization. P07550. Am2.2-beta2AR cells, FAP receptor internalization, flow cytometry. response, % (test concentration not listed). 340,000 tested, 0.43% active;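 active = response above a set limit, near 3 SD of response in nonfluorescent compounds, cut at about 42% in these data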
ABHD5 PLIN5 PPI: inhibitors of human ABHD5-perilipin-5 interaction; inhibition, % at 4 µM; AID 602281; Split G. princeps luciferase complementation, luminescence, 4 h; 360,000 tested, 0.78% active; Q00G26+Q8WTS1;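 active = inhibition above the mean inhibition across every tested compound plus 3 SD, cut at about 22% in these data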;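 note: 0% = DMSO only wells and the 100% control is not disclosed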
Target sequence (Q00G26 whole entry, looked up): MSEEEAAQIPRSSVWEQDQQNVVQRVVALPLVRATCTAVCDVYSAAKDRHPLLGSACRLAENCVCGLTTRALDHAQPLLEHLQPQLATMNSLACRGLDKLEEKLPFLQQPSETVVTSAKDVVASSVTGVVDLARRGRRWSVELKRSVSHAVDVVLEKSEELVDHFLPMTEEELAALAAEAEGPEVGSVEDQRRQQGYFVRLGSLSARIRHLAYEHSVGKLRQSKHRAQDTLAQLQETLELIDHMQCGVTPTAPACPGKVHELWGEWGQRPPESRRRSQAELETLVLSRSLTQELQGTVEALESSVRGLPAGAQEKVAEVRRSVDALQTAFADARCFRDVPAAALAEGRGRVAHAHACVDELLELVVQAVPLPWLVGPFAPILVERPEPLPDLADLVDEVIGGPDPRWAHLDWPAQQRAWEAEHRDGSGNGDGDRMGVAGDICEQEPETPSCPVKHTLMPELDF
Target sequence (Q8WTS1 whole entry, looked up): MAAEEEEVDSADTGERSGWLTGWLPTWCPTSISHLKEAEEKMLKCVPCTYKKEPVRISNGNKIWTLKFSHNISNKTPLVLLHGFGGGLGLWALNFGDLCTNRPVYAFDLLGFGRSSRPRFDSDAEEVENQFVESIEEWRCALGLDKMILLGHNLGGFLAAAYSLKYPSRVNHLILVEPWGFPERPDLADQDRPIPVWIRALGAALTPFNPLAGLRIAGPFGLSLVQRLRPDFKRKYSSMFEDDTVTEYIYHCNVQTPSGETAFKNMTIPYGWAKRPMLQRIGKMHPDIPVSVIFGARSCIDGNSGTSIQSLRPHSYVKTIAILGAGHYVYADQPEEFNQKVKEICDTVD
MC4R ag barr: agonists of human melanocortin 4 receptor (MC4R) beta-arrestin. U2OS MC4R beta-arrestin complementation, luminescence; percent of melanotan II response, DMSO zero. activation, % at 8.9 µM. 360,000 tested, 0.98% active;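 active = activation above a per-plate cutoff, the mean activation of sample wells on that plate plus 3 SD, cut at about 8% in these data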
PfG6PD confirm: PfG6PD inhibition, single-dose confirmed | recombinant PfGluPho, NADPH-diaphorase-resazurin fluorescence | AID 504753 | inhibition, % at 20 µM | 2,400 tested, 34% active | shares compounds with PfG6PD inh;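 active = inhibition of at least 50% at 20 µM in any single replicate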;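 note: 0% = DMSO with substrate and 100% = DMSO lacking glucose-6-phosphate substrate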
Diaph ctr 10uM: diaphorase inhibition or oxidation at 10 uM NADPH; 820 tested, 39% active; inhibition, % at 20 µM; diaphorase-coupled resazurin reduction, fluorescence, NADPH 10 uM; AID 504862; shares compounds with PfG6PD inh;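 active = average inhibition reaching 50% or more with the compound at 20 µM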;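 note: resorufin red fluorescence formed as diaphorase reduces resazurin using NADPH; 0% = DMSO with enzyme and 100% = DMSO without enzyme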
Diaphorase 30uM: counter-screen for P. falciparum G6PD inhibitors: diaphorase inhibitors, oxidizers; Diaphorase/resazurin coupled assay, resorufin fluorescence, 30 uM NADPH; inhibition, % at 20 µM; shares compounds with PfG6PD inh; AID 504863; 820 tested, 29% active;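 active = inhibition averaging 50% or more, tested at 20 µM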;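 note: 0% = DMSO with enzyme and 100% = DMSO wells lacking diaphorase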
The depositor's hits bear a star; / = not tested or not shown.

SMILES	PfG6PD inh	MC4R antag cAMP	B2AR ag	ABHD5 PLIN5 PPI	MC4R ag barr	PfG6PD confirm	others
CCOc1ccc(NS(=O)(=O)c2cc(OC)ccc2OC)cc1	0.9	-5.2	-10.5	-1.9	1.5	/
COC(=O)CCC(=O)OC1(C)C(=O)C=C2C=C(C3CC3)N(CCCOC(C)C)C=C2C1=O (centres undefined)	68.2*	2.7	-0.7	-11.3	-0.1	23.5
COc1ccc(Nc2nc(-c3ccccc3)c(C(=O)Nc3cccnc3)s2)cc1	64.5*	12.4	4.1	5.0	-1.7	15.7
Nc1nc(=S)c2[nH]c(=S)[nH]c2[nH]1	67.2*	5.0	-0.8	-12.9	-3.1	20.6
CCn1c(SCC(=O)Nc2ccc3c(c2)OCO3)nnc1-c1cnccn1	83.2*	5.7	1.4	-1.7	-2.5	45.9
O=S(=O)(NCc1csc(-c2ccccc2)n1)c1ccc(Cl)s1	99.3*	3.5	3.2	2.5	3.6	47.6*	Diaph ctr 10uM=42.6;Diaphorase 30uM=41.4
O=C(O)c1ccc(/C=C(\c2nc3ccccc3[nH]2)c2nc3ccccc3s2)cc1	-27.5	0.3	-1.3	1.7	-0.3	/
COc1ccc(OC)c(/C=N\NC(=O)CSc2nnc(CCCc3ccc(OC)c(C)c3)o2)c1	96.1*	9.9	2.8	-1.7	1.9	22.1
CC(C)c1nc2sc3c(=O)n(N)cnc3c2c2c1COC(C)(C)C2	60.5*	24.9	-18.9	0.0	-2.7	14.5
COCCNC(=O)[C@@H]1CCCN1C(=O)C1CCN(S(=O)(=O)c2ccc(C)cc2)CC1	-2.8	-0.9	2.8	-7.2	-0.8	/
NS(=O)(=O)c1ccc(Nc2nc(-c3ccc(O)cc3)cs2)cc1	70.0*	-8.1	5.2	-3.8	-0.1	10.9
COc1cccc(C(=O)O[C@H]2[C@H](C)NS(=O)(=O)[C@H]3C[C@@H]4C=C[C@]23O4)c1	-18.8	3.7	-2.8	0.4	-0.5	/
O=C(CCCSCCCC(=O)NN=Cc1ccccc1)NN=Cc1ccccc1	59.1*	-7.3	-22.8	-7.7	0.6	18.9
CC1=CC(=O)C=C(C)C1=NOc1ccccc1[N+](=O)[O-]	68.9*	-9.1	10.3	1.0	-1.6	-5.8
COc1ccc(Cc2c(-c3ccco3)nc3c(C)cc(Br)cn23)c(C)c1	/	/	/	5.4	/	/
COc1cc(Br)c(C(=O)c2nccc3cc(OC)c(OC)cc23)cc1OC	88.2*	-7.3	-4.3	-6.5	0.2	-21.2
O=c1[nH]c(=O)n(Cc2ccc(Oc3ccccc3)cc2)cc1Br	/	-5.7	2.9	-3.2	-1.1	/
Cc1ccc([C@H]2C[C@H](O)[C@@H](n3cc(C4CC4)nn3)CN2Cc2cccs2)cc1	29.8	1.0	/	5.8	8.1	/
Nc1ccc(N(CCO)CCO)cc1	62.7*	-21.5	0.6	-14.7	-0.6	54.6*	Diaph ctr 10uM=24.6;Diaphorase 30uM=14.2
COc1ccccc1N1CCN(/N=C/c2ccc(O)c(O)c2)CC1	59.1*	/	/	/	/	45.8
COc1ccc(CCCC(=O)N/N=C/c2ccccc2OC)cc1	97.9*	0.6	0.0	3.2	-3.0	67.3*	Diaph ctr 10uM=70.4*;Diaphorase 30uM=56.9*
CCOC(=O)c1sc(=S)n(-c2cc(OC)ccc2OC)c1N	78.1*	-2.5	3.4	-10.0	-2.2	45.1
Nc1nc2ccccc2n1/N=C/c1ccc(Br)cc1	65.8*	-3.2	-17.4	-10.7	3.1	-3.8
Cc1ccc(S(=O)(=O)N(C)/C(=N/S(=O)(=O)c2ccccc2)c2ccccc2)cc1	82.3*	7.3	-16.7	-3.1	-0.4	45.9
COc1ccc(C(=O)N2CCC(C)(C(=O)O)C2)c(OC)c1 (centres undefined)	/	15.7	/	-6.7	-1.4	/
SMILES	PfG6PD inh	MC4R antag cAMP	B2AR ag	ABHD5 PLIN5 PPI	MC4R ag barr	PfG6PD confirm	others
COc1ccc(NC(=O)COC(=O)c2ccc(S(=O)(=O)N(C)c3ccccc3OC)cc2)cc1	-4.9	16.4	13.5	-5.1	-0.2	/
Cc1ccc(/C=N/NC(=O)c2nnn(-c3nonc3N)c2CSc2ccccc2)s1	7.9	-0.2	-2.6	-4.3	1.7	/
CCCCCCNC(=O)O[C@H]1Cn2c(=O)n(CCCCCC)c(=O)n2[C@@H]2CN(S(=O)(=O)c3ccc(C)cc3)C[C@]12O	70.6*	2.4	/	-12.7	2.2	-14.5
CCOc1ccc(-c2c(=O)n(O)c3ccccc3[n+]2[O-])cc1	60.9*	6.6	9.0	-0.6	-2.4	16.9
COC(=O)c1ccc(NCc2c(O)ccc(O)c2Br)cc1Cl	103.8*	-9.8	20.3	-4.1	-2.5	39.2
Cc1ccc(S(=O)(=O)N2CCC(C(=O)OCC(=O)N3CCc4ccccc43)CC2)cc1	-3.1	5.5	2.5	4.0	-0.5	/
Cc1cccc(NS(=O)(=O)c2ccc3[nH]c(=O)oc3c2)c1C	-36.9	1.2	-7.4	-0.1	-0.7	/
NS(=O)(=O)c1ccc(NCc2c(F)cccc2Cl)cc1	15.8	8.6	8.1	7.5	0.8	/
Cc1ccc2nc(-c3sc4nc(C)cc(C)c4c3N)[nH]c2c1	77.2*	0.6	-4.0	-3.4	6.9	11.8
COc1ccccc1/C=N/NC(=O)CCSc1ccccc1	62.7*	0.3	-4.9	0.6	-0.2	72.3*	Diaph ctr 10uM=65.3*;Diaphorase 30uM=67.0*
Cn1cc([N+](=O)[O-])c(C(=O)N(Cc2ccccc2)Cc2ccccc2)n1	2.5	-5.3	-2.5	-3.9	0.0	/
COC(=O)CCC(=O)OC1(C)C(=O)C=C2C=C(C3CC3)N(c3ccccc3)C=C2C1=O (centres undefined)	66.5*	4.6	4.3	-8.9	-1.4	37.1
COC(=O)CCC(=O)OC1(C)C(=O)C=C2C=C(C3CC3)N(CCc3c[nH]c4ccccc34)C=C2C1=O (centres undefined)	64.9*	1.9	-3.8	-4.1	-2.3	38.4
CC(CCc1ccccc1)NC(=O)COC(=O)c1ccc([N+](=O)[O-])cc1 (centres undefined)	-0.7	7.8	1.2	-2.1	-1.4	/
CCOc1ccc(NS(=O)(=O)c2ccc(C(=O)NCC(c3ccc(OC)cc3)N3CCCC3)cc2)cc1 (centres undefined)	-3.0	14.0	11.6	6.4	-0.8	/
CC1=CN2C(=N)/C(=C/c3ccc([N+](=O)[O-])o3)C(=O)N=C2S1	59.1*	27.3	-496.7	5.9	-2.2	73.2*	Diaph ctr 10uM=25.6;Diaphorase 30uM=35.3
CC(NC1=CC(=O)c2cccnc2C1=O)C(O)c1ccccc1 (centres undefined)	105.2*	-12.2	-13.6	0.4	-1.7	73.8*	Diaph ctr 10uM=47.0;Diaphorase 30uM=42.9
CC(C)OC(=O)CSc1nnc(-c2cnccn2)n1Cc1ccco1	-3.4	-1.6	4.5	-4.9	-2.5	/
COc1ccccc1C(=O)N/C(N)=N/c1nc2ccccc2o1	9.7	4.6	1.4	-7.1	4.2	/
O=C(Nc1ccc(S(=O)(=O)Nc2cnc3ccccc3n2)cc1)c1cccc(OC(F)F)c1	-18.3	13.1	9.6	-4.5	-2.4	/
CNC(=O)c1cc(S(=O)(=O)Nc2ccc3c(c2)OCO3)ccc1C	8.0	4.6	4.3	2.3	0.9	/
COc1cc2c(cc1OC)C(Cc1ccccc1[N+](=O)[O-])=NCC2	44.5	10.7	-0.2	-6.2	1.1	-24.6
O=C(NCCO)c1ccc2nc(-c3ccco3)c(-c3ccco3)nc2c1	72.1*	-7.1	-6.4	7.2	-0.1	18.5
